# In article PMC3428850 (Molecular cancer therapeutics, 2012):
# Where “and” joins values, the source holds several entries; their conditions need not be identical. Identical values can stand only once. Like-named read-outs stand apart in the source and are kept apart here.
# Legend:
# SW620 cells [1] = assay: clonogenic survival assay; format: cell-based, human
# MDA-MB-231 cells [2] = assay: cell growth inhibition, SRB assay, 5-day continuous exposure; format: cell-based; details: Homo sapiens, MDA-MB-231, 120 h
# In short: (§1)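 Human cancer cells in RPMI 1640 with 10% FBS, penicillin/streptomycin, at 37 °C and 5% CO2. Test compound (10 mM DMSO stock) given by continuous exposure for 5 days. Growth measured by SRB assay. […] Means ± SD of 3 independent experiments.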
# MDA-MB-231 cells [3] = assay: clonogenic survival assay; format: cell-based, human
# In short: (§2)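 Cells in RPMI 1640/10% FBS were exposed in 6-well plates for 16 h to etoposide or doxorubicin with or without test compound (1 μM), or to test compound alone. Cells then harvested and reseeded in drug-free medium. Colonies stained with crystal violet after 10-14 days and counted automatically. Fold enhancement = survival with cytotoxic alone / survival with cytotoxic + 1 μM test compound. Means ± SD, n = 3.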
# MCF7 xenografts = assay: anti-tumour efficacy study, MCF7 xenografts; format: in vivo; details: MCF7 tumour-bearing mice
# MCF7 cells = assay: clonogenic survival assay; format: cell-based, human; details: MCF7, 1 μM, 16 hr exposure, single agent
# In short: as §2
# LoVo cells = assay: cell growth inhibition, SRB assay, 5-day continuous exposure; format: cell-based, human
# In short: as §1
# [4] = format: in vivo, mice; details: for concentration at 60 min / concentration at 120 min: female, CD1-nu/nu (athymic), mouse, intravenous, 12.5 mg/kg
# In short: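 Female athymic CD1-nu/nu mice kept in SPF isolators, bearing MCF7 or SW620 xenografts (650 mm³). Test compound 12.5 mg/kg i.v. in equimolar phosphoric acid/saline, pH 5. Tumours homogenised in PBS (1:3 w/v) on ice. Plasma and tumour concentrations by LC-MS/MS. Means ± SD of 3 mice per time point.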
# SW620 xenografts = assay: anti-tumour efficacy study, SW620 xenografts; format: in vivo, mice
# In short: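 Female athymic CD1-nu/nu mice with s.c. SW620, n = 5/group, treated once tumours were palpable (~5 × 5 mm, day 8-10). Controls: saline i.p. daily. Test compound 10 mg/kg i.p. for 5 days. Etoposide phosphate 11.35 mg/kg i.p. (10 mg/kg etoposide) daily × 5. Combination: test compound i.p. once or twice daily × 5, first dose just before etoposide. Caliper volume a²×b/2; median RTV (day 0 = 1); time to RTV4.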
# SW620 cells [5] = assay: cell growth inhibition, SRB assay, 5-day continuous exposure; format: cell-based, human
smiles,measurement,setting,value
"CCN1CCN(CC(=O)Nc2ccc(-c3cccc4c(=O)cc(N5CCOCC5)oc34)c3sc4ccccc4c23)CC1 [KU-0060648, 2-(4-ethylpiperazin-1-yl)-N-(4-(2-morpholino-4-oxo-4H-chromen-8-yl)dibenzo[b,d]thiophen-1-yl)acetamide]",Fold enhancement of doxorubicin cytotoxicity (survival cytotoxic alone/survival cytotoxic + 1 μM KU-0060648),"SW620 cells [1]; SW620, 100 nM doxorubicin, 16 hr",12 fold and 12±8 fold
same,overall cell survival (clonogenic),"SW620 cells [1]; SW620, 1 μM, 16 hr exposure, single agent",≥ 80%
same,GI50,MDA-MB-231 cells [2],1 µM
same,inhibition at 1 µM,MDA-MB-231 cells [2]; read-out: inhibition of cell growth,> 50%
same,Fold enhancement of doxorubicin cytotoxicity (survival cytotoxic alone/survival cytotoxic + 1 μM KU-0060648),"MDA-MB-231 cells [3]; MDA-MB-231, 100 nM doxorubicin, 16 hr",3.8±0.6 fold
same,overall cell survival (clonogenic),"MDA-MB-231 cells [3]; MDA-MB-231, 1 μM, 16 hr exposure, single agent",41%
same,maximum body weight loss,MCF7 xenografts,3%
same,overall cell survival (clonogenic),MCF7 cells,≥ 80%
same,"total cell growth over 5 days, of DMSO treated controls",LoVo cells; 1 μM,10%
same,GI50,"LoVo cells; Homo sapiens, 120 h",0.21 µM
same,inhibition at 1 µM,"LoVo cells; Homo sapiens, 120 h, read-out: inhibition of cell growth",> 50%
same,concentration maintained in the tumour,"[4]; MCF7 xenografts, 12.5 mg/kg i.v., for at least 4 hours",over 1 μM
same,concentration at 60 min,[4]; plasma,1000 ± 600 nM
same,concentration at 120 min,[4]; plasma,800 ± 500 nM
same,concentration at 60 min,[4]; tumour (MCF7 xenograft),7000 ± 3800 nM
same,concentration at 120 min,[4]; tumour (MCF7 xenograft),4700 ± 1100 nM
same,maximum body weight loss,SW620 xenografts; SW620 tumour-bearing mice,no body weight loss
same,fold increase of etoposide-induced tumour growth delay,SW620 xenografts; in both SW620 and MCF7 xenografts,up to 4.5 fold
same,GI50,"SW620 cells [5]; Homo sapiens, SW-620, 120 h",0.95 µM
same,inhibition of cell growth,"SW620 cells [5]; SW620, 1 μM, 5 days, 1 µM",> 50% and 50%
